Our source for the Biodistribution and Ratio values is ChEMBL document CHEMBL1141109, “Synthesis of an estrogen receptor beta-selective radioligand: 5-[18F]fluoro-(2R,3S)-2,3-bis(4-hydroxyphenyl)pentanenitrile and comparison of in vivo distribution with 16alpha-[18F]fluoro-17beta-estradiol” (J Med Chem, 2005).

A short description of series [1]: Biodistribution of [18F]FES in beta estrogen receptor knock out mouse kidney after 30 min(n=2); mice in nonestrus stage. To be noted: in vivo, 0.5 h. Type of series: ADME, organism-based.
A short description of series [2]: Biodistribution of [18F]FES in alpha estrogen receptor knock out mouse lung after 2 h; (n=3). Type of series: ADME, organism-based. To be noted: in vivo. In outline: (§1)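 Female αERKO mice were rested 48 h after shipping and fed estrogen-free chow. They were staged by daily vaginal smears and studied in diestrus. Each received 13 µCi [18F]FES in 100 µL 10% ethanol/saline and was sacrificed at 30 min, 1 h or 2 h (n = 3 per time). Tissue uptake is given as %ID/g ± SD.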

Series [3] in a line: Biodistribution of [18F]FES in alpha estrogen receptor knock out mouse ovaries after 1 h; (n=3). The settings on record: in vivo. Type of series: ADME, organism-based, Female gonad. Put shortly: as §1
The nature of series [4]: Biodistribution of [18F]FES in alpha estrogen receptor knock out mouse ovaries after 2 h; (n=3). Type of series: ADME, organism-based, Female gonad. The settings on record: in vivo. Put shortly:
as §1

Series [5] is described as follows: Biodistribution of [18F]-FES in beta estrogen receptor knock out mouse heart after 30 min; (n=3). Type of series: ADME, organism-based. The settings on record: in vivo, 0.5 h. In outline: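 Female βERKO mice in estrus were used because repeated swabbing had induced pseudopregnancy. They were fed estrogen-free chow. Each received 13 µCi [18F]FES in 100 µL 10% ethanol/saline and was sacrificed at 30 min, 1 h or 2 h (n = 3 each). Tissue uptake is given as %ID/g ± SD.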

The nature of series [6]: Biodistribution of [18F]FES in beta estrogen receptor knock out mouse thymus after 2 h; (n=3). It is filed as ADME, organism-based. To be noted: in vivo.
Series [7] in a line: Biodistribution of [18F]-FES in alpha estrogen receptor knock out mouse kidney after 2 h; (n=3). It is filed as ADME, organism-based. The settings on record: in vivo. In outline: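 Female αERKO mice rested 48 h after shipping and fed estrogen-free chow. Estrous stage was checked by daily vaginal smears, and mice were used in diestrus. Each received 13 µCi [18F]FES in 100 µL 10% ethanol/saline. Animals were sacrificed at 30 min, 1 h or 2 h (n = 3 each). Tissue uptake is reported as %ID/g ± SD.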

The nature of series [8]: Biodistribution of [18F]-FES in alpha estrogen receptor knock out mouse muscle after 1 h; (n=3). Type of series: ADME, organism-based, Muscle tissue. To be noted: in vivo. In outline:
as §1

A short description of series [9]: Biodistribution of [18F]FES in beta estrogen receptor knock out mouse bone after 30 min; (n=3). Type of series: ADME, organism-based, Bone element. The settings on record: in vivo, 0.5 h.
Series [10] is described as follows: Biodistribution of [18F]FES in beta estrogen receptor knock out mouse ovaries after 1 h; (n=3). It is filed as ADME, organism-based, Female gonad. The settings on record: in vivo.
A short description of series [11]: Biodistribution of [18F]FES in alpha estrogen receptor knock out mouse heart after 30 min; (n=3). Type of series: ADME, organism-based. The settings on record: in vivo, 0.5 h. Put shortly: as §1
Series [12] in a line: Biodistribution of [18F]FES in beta estrogen receptor knock out mouse kidney after 30 min; (n=3). The settings on record: in vivo, 0.5 h. It is filed as ADME, organism-based.
Series [13] in a line: Biodistribution of [18F]FES in beta estrogen receptor knock out mouse muscle after 30 min; (n=3). Type of series: ADME, organism-based, Muscle tissue. The settings on record: in vivo, 0.5 h.
The nature of series [14]: Biodistribution of [18F]FES in beta estrogen receptor knock out mouse spleen after 30 min; (n=3). Type of series: ADME, organism-based. The settings on record: in vivo, 0.5 h.
Series [15] can be described thus: Biodistribution of [18F]FEDPN in beta estrogen receptor knock out mouse fat after 2 h; (n=3). It is filed as ADME, organism-based, Adipose tissue. The settings on record: in vivo. Put shortly:
(§2)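 αERKO and βERKO mice, staged by daily vaginal smears and kept on estrogen-free chow, were studied in a nonestrous stage. Each mouse received 11 μCi of tracer in 130 μL of 10% ethanol/saline. Mice were killed at 30 min, 1 h or 2 h (n = 3 each). Organs were removed, blotted, weighed and gamma-counted against an injectate standard. Uptake is given as %ID/g ± SD.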

Series [16] is described as follows: Biodistribution of [18F]FEDPN in alpha estrogen receptor knock out mouse fat after 2 h; (n=3). It is filed as ADME, organism-based, Adipose tissue. To be noted: in vivo. In outline: (§3)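 ERKO female mice (αERKO or βERKO), rested 48 h after shipping, placed on estrogen-free chow, and staged by daily vaginal smears. Injected in a nonestrous stage with 11 µCi [18F]FEDPN in 130 µL of 10% ethanol/saline. Killed at 30 min, 1 h or 2 h. Organs counted and reported as %ID/g ± SD, three animals per point.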

Series [17] can be described thus: Biodistribution of [18F]FEDPN in beta estrogen receptor knock out mouse bone after 1 h; (n=3). Type of series: ADME, organism-based, Bone element. The settings on record: in vivo. In outline:
as §2

Series [18] can be described thus: Biodistribution of [18F]FEDPN in beta estrogen receptor knock out mouse brain after 2 h; (n=3). Type of series: ADME, organism-based. The settings on record: in vivo. In outline: as §2
The nature of series [19]: Biodistribution of [18F]FEDPN in rat bone after 1 h when given in tail vein; (n=5). The settings on record: in vivo, iv. It is filed as ADME, organism-based, Bone element. In outline:
(§4)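 Immature female Sprague–Dawley rats (<25 days old) under isoflurane/O2 got 20 µCi tracer in 150 µL 20% ethanol/saline by tail vein. […] Rats were killed at 30 min, 1 h or 2 h. Organs were blotted, weighed and gamma-counted against an injectate standard. Data are %ID/g ± SD, five rats per point.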

Series [20] is described as follows: Biodistribution of [18F]FEDPN in rat fat after 1 h block when given in tail vein; (n=5). Type of series: ADME, organism-based, Adipose tissue. To be noted: in vivo, iv. In outline:
as §4

A short description of series [21]: Biodistribution of [18F]FEDPN in rat muscle after 30 min when given in tail vein; (n=5). Type of series: ADME, organism-based, Muscle tissue. The settings on record: in vivo, iv, 0.5 h. In outline: as §4
The nature of series [22]: Biodistribution of [18F]-FEDPN in rat heart after 1 hr block when given in tail vein; (n=5). It is filed as ADME, organism-based. The settings on record: in vivo, iv. Put shortly:
(§5)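 Immature female Sprague–Dawley rats (<25 days old) anesthetized with isoflurane/O2. Given 20 µCi tracer by tail vein in 150 µL of 20% ethanol/saline. […] Killed at 30 min, 1 h or 2 h. Blood and organs blotted, weighed and gamma-counted against a standard dilution of the injectate. Reported as %ID/g ± SD, n=5.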

Series [23] in a line: Biodistribution of [18F]FEDPN in rat liver after 1 h block when given in tail vein; (n=5). The settings on record: in vivo, iv. It is filed as ADME, organism-based. In outline:
as §4

Series [24] in a line: Biodistribution of [18F]-FEDPN in rat muscle after 1 hr block when given in tail vein; (n=5). It is filed as ADME, organism-based, Muscle tissue. The settings on record: in vivo, iv. Put shortly:
as §5

The nature of series [25]: Biodistribution of [18F]FEDPN in beta estrogen receptor knock out mouse liver after 2 h; (n=3). Type of series: ADME, organism-based. To be noted: in vivo. Put shortly: as §2
Series [26] in a line: Biodistribution of [18F]FEDPN in alpha estrogen receptor knock out mouse blood after 1 h; (n=3). It is filed as ADME, organism-based. To be noted: in vivo. In outline:
as §3

Series [27] can be described thus: Biodistribution of [18F]FEDPN in alpha estrogen receptor knock out mouse brain after 1 h; (n=3). It is filed as ADME, organism-based. To be noted: in vivo. Put shortly: as §3
Series [28] is described as follows: Biodistribution of [18F]FEDPN in beta estrogen receptor knock out mouse kidney after 2 h; (n=3). Type of series: ADME, organism-based. To be noted: in vivo. Put shortly: as §2
The nature of series [29]: Biodistribution of [18F]FEDPN in beta estrogen receptor knock out mouse muscle after 1 h; (n=3). Type of series: ADME, organism-based, Muscle tissue. The settings on record: in vivo. Put shortly: as §2
Series [30] in a line: Biodistribution of [18F]FEDPN in beta estrogen receptor knock out mouse blood after 30 min; (n=3). It is filed as ADME, organism-based. To be noted: in vivo, 0.5 h. In outline:
as §2

A short description of series [31]: Biodistribution of [18F]FEDPN in alpha estrogen receptor knock out mouse muscle after 2 h; (n=3). Type of series: ADME, organism-based, Muscle tissue. The settings on record: in vivo. In outline: as §2
Series [32] in a line: Biodistribution of [18F]-FEDPN in alpha estrogen receptor knock out mouse uterus after 1 h; (n=3). Type of series: ADME, organism-based. The settings on record: in vivo. Put shortly: as §3
Series [33] concerns the target T1, Estrogen receptor (Mus musculus) (UniProt O08537+P19785). Kind of series: Ratio of [18F]FEDPN uptake in ovaries of ERbeta KO-mouse and ERalpha KO-mouse (nonestrus) after 1 hr.
Series [34] addresses T1, Estrogen receptor (Mus musculus). The experiment in a line: Ratio of [18F]FEDPN uptake in ovaries of ERbeta KO-mouse (diestrus) and ERalpha KO-mouse (nonestrus) after 30 min.

T1 sequence (O08537 whole entry, looked up): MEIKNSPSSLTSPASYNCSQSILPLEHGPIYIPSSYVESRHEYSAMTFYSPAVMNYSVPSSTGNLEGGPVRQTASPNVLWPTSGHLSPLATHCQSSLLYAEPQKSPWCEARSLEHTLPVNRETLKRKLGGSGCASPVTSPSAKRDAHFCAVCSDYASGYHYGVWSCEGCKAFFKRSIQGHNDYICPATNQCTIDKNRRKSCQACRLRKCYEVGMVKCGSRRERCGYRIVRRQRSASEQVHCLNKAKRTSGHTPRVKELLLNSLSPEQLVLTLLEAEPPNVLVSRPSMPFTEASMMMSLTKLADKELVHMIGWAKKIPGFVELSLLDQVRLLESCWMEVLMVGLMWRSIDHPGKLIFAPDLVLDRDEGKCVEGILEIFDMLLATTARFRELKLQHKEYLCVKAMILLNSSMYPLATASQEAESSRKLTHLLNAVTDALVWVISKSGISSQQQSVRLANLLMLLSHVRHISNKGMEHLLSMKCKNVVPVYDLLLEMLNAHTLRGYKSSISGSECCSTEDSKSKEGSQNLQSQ
T1 sequence (P19785 whole entry, looked up): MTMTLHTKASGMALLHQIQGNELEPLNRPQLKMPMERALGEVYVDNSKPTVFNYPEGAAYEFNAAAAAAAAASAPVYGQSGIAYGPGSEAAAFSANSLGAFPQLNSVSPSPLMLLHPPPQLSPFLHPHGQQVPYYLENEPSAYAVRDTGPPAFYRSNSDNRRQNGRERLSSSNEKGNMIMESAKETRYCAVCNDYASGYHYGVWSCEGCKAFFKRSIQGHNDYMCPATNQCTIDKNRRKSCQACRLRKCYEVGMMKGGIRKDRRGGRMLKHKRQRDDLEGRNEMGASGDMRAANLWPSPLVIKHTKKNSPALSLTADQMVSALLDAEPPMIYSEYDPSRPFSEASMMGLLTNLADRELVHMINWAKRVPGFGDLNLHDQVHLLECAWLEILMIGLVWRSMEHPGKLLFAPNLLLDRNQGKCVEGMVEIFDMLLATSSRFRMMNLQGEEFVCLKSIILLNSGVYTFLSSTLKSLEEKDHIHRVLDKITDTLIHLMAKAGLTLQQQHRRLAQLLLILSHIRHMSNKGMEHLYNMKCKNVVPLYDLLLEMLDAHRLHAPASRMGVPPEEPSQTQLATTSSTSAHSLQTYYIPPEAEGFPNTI

In the case of `C[C@]12CC[C@@H]3c4ccc(O)cc4CC[C@H]3[C@@H]1C[C@@H](F)[C@@H]2O` [FLUOROESTRADIOL], the Biodistribution in [1] is listed as 4.44 %ID/g; in series [2], 0.17 %ID/g; in series [3], 0.49 %ID/g; in series [4], 0.18 %ID/g; in series [5] it was 1.04 %ID/g; in series [6], 0.38 %ID/g. Further, the Biodistribution in series [7] was 0.72 %ID/g; in series [8], 0.18 %ID/g; in series [9], 1.28 %ID/g; in series [10], 5.61 %ID/g; in [11], 0.62 %ID/g; in [12], 3.83 %ID/g. Moreover, the Biodistribution came out at 1.7 %ID/g in series [13] and 1.4 %ID/g in series [14].
With `N#C[C@H](c1ccc(O)cc1)[C@@H](CCF)c1ccc(O)cc1`, the Biodistribution amounted to 0.09 %ID/g in series [15]; 0.09 %ID/g in series [16]; 4.92 %ID/g in [17]; 0.3 %ID/g in series [18]; 2.22 %ID/g in series [19]; 0.21 %ID/g in series [20]. Besides, the Biodistribution in series [21] was 0.57 %ID/g; in [22], 0.19 %ID/g; in [23] it was 0.76 %ID/g; in series [24] it was 0.2 %ID/g; in series [25] it was 2.04 %ID/g; in [26], 0.42 %ID/g. Moreover, the Biodistribution in [27] is 0.51 %ID/g; in series [28], 1.39 %ID/g; in series [29], 0.75 %ID/g; in [30], 0.79 %ID/g; in [31], 0.36 %ID/g; in [32], 0.37 %ID/g. In addition, the Ratio in [33] is 0.79; in series [34], 1.32.
